From ChEMBL document CHEMBL1132437, “Synthesis and antimicrobial activity of 4H-4-oxoquinolizine derivatives: consequences of structural modification at the C-8 position” (1999)
In brackets after ≈: the same amount, converted by molar mass.

Assays:
Staphylococcus aureus [1] = assay: In vitro antibacterial activity against gram-positive Staphylococcus aureus 1775; format: functional
How it was run: (§1)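 Agar dilution MIC determination following the National Committee for Clinical Laboratory Standards recommendations.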

Escherichia coli [2] = assay: In vitro antibacterial activity against gram negative Escherichia coli KNK 437; format: functional; how it was run: as §1
Enterococcus faecium = assay: In vitro antibacterial activity against gram-positive Enterococcus faecium ATCC 8043; format: functional; how it was run: as §1
Burkholderia cepacia = assay: In vitro antibacterial activity against gram negative Pseudomonas cepacia 2961; format: functional; how it was run: as §1
Streptococcus pyogenes = assay: In vitro antibacterial activity against gram positive Streptococcus pyogenes 930; format: functional; how it was run: as §1
Mus musculus [3] = assay: In vivo efficacy against Pseudomonas aeruginosa 5007 in mouse protection test […]; format: functional
How it was run: (§2)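 Mouse protection model: mice infected intravenously with 100-fold LD50 of the organism. Compound given by subcutaneous injection or oral gavage at 1 and 5 h after infection, over a dose range. Deaths tracked for 7 days post-inoculation. ED50 is the dose giving 50% survival of treated mice over the trial.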

Escherichia coli [4] = assay: In vivo efficacy against Escherichia coli JUHL in mouse protection test after subcutaneous administration; format: functional; how it was run: as §2
Pseudomonas aeruginosa [5] = assay: In vitro antibacterial activity against gram negative P. aeruginosa DPHP 5263; format: functional; how it was run: as §1
Staphylococcus aureus [6] = assay: In vitro antibacterial activity against gram-positive Staphylococcus aureus NCTC 10649M; format: functional; how it was run: as §1
Pseudomonas aeruginosa [7] = assay: In vivo efficacy against Pseudomonas aeruginosa 5007 in mouse protection test after subcutaneous administration; format: functional; details: Pseudomonas aeruginosa, sc; read-out: ED50; how it was run: as §2
Staphylococcus aureus [8] = assay: In vivo efficacy against Staphylococcus aureus NCTC 10649M in mouse; format: functional; details: Staphylococcus aureus; read-out: ED50; how it was run: as §2
Pseudomonas aeruginosa [9] = assay: In vitro antibacterial activity against Gram-negative Pseudomonas aeruginosa 5007; format: functional; how it was run: as §1
Mus musculus [10] = assay: IIn vivo efficacy against Escherichia coli JUHL in mouse protection test after administration by oral gavage; format: functional; how it was run: as §2
Staphylococcus aureus [11] = assay: In vivo efficacy against Staphylococcus aureus NCTC 10649M in mouse protection test after p.o. administration.; format: functional; how it was run: as §2
Mus musculus [12] = assay: In vivo efficacy against Escherichia coli JUHL in mouse protection test after by oral gavage; format: functional; how it was run: as §2
Escherichia coli [13] = assay: In vitro antibacterial activity against Escherichia coli KNK 437 a ciprofloxacin less sensitive strain; format: functional; how it was run: as §1
Mus musculus [14] = assay: In vivo efficacy against Streptococcus pneumoniae ATCC 6303 in mouse protection test after administration by oral gavage; format: functional; how it was run: as §2
Mus musculus [15] = assay: In vivo efficacy against Escherichia coli JUHL in mouse protection test after administration by oral gavage.; format: functional; how it was run: as §2
Streptococcus pneumoniae = assay: In vivo efficacy against Streptococcus pneumoniae ATCC 6303 in mouse protection test after s.c. administration.; format: functional; how it was run: as §2
Pseudomonas aeruginosa [16] = assay: In vivo efficacy against Pseudomonas aeruginosa 5007 in mouse protection test after administration by oral gavage; format: functional; how it was run: as §2
Mus musculus [17] = assay: In vivo efficacy against Pseudomonas aeruginosa 5007 in mouse protection test after administration by oral gavage.; format: functional; how it was run: as §2
Mus musculus [18] = assay: In vivo efficacy against Escherichia coli JUHL in mouse protection test after administration by oral gavage; format: functional; how it was run: as §2
Mus musculus [19] = assay: In vivo antibacterial activity (dose protecting 50% mice)against Gram-positive S aureus NCTC 10649M after subcutaneous administration.; format: functional; details: sc; how it was run: as §2
Mus musculus [20] = assay: IIn vivo efficacy against Streptococcus pneumoniae ATCC 6303 in mouse protection test after oral administration by oral gavage
Escherichia coli [21] = assay: In vivo efficacy against Escherichia coli JUHL in mouse protection test after p.o. administration.; format: functional; how it was run: as §2
Mus musculus [22] = assay: In vivo efficacy against Streptococcus pneumoniae ATCC 6303 in mouse protection test after administration by oral gavage.; format: functional; how it was run: as §2
Mus musculus [23] = assay: In vivo efficacy against Streptococcus pneumoniae ATCC 6303 in mouse protection test after subcutaneous administration; format: functional; details: sc; how it was run: as §2
Mus musculus [24] = assay: In vivo efficacy against Staphylococcus aureus NCTC 10649M in mouse protection test after administration by oral gavage; format: functional
Pseudomonas aeruginosa [25] = assay: Not Plasmodium species; format: functional
[26] = Staphylococcus aureus, read-out: MIC
[27] = Escherichia coli, read-out: MIC
[28] = Enterococcus faecium, ATCC 8043, read-out: MIC
[29] = Burkholderia cepacia, read-out: MIC
[30] = Streptococcus pyogenes, read-out: MIC
[31] = Escherichia coli, sc, read-out: ED50
[32] = Pseudomonas aeruginosa, DPHP 5263, read-out: MIC
[33] = Staphylococcus aureus, NCTC 10649, read-out: MIC
[34] = Pseudomonas aeruginosa, read-out: MIC
[35] = Staphylococcus aureus, po, read-out: ED50
[36] = Streptococcus pneumoniae, sc, read-out: ED50
[37] = Pseudomonas aeruginosa, po, read-out: ED50
[38] = Escherichia coli, po, read-out: ED50

| MIC (Staphylococcus aureus [1]; [26]) [µg/mL] | MIC (Escherichia coli [2]; [27]) [µg/mL] | MIC (Enterococcus faecium; [28]) [µg/mL] | MIC (Burkholderia cepacia; [29]) [µg/mL] | MIC (Streptococcus pyogenes; [30]) [µg/mL] | MIC (Pseudomonas aeruginosa [5]; [32]) [µg/mL] | MIC (Staphylococcus aureus [6]; [33]) [µg/mL] | MIC (Pseudomonas aeruginosa [9]; [34]) [µg/mL] | MIC (Staphylococcus aureus [1]) [µg/mL] | SMILES | ED50 (Escherichia coli [4]; [31]) [mg/kg] | ED50 (Pseudomonas aeruginosa [7]) [mg/kg] | ED50 (Staphylococcus aureus [8]) [mg/kg] | ED50 (Staphylococcus aureus [11]; [35]) [mg/kg] | ED50 (Mus musculus [14]) [mg/kg] | also measured |
| --- | --- | --- | --- | --- | --- | --- | --- | --- | --- | --- | --- | --- | --- | --- | --- |
| 12.5 (≈ 32.4 µM) | 0.78 (≈ 2.02 µM) | 3.1 (≈ 8.04 µM) | 25 (≈ 64.9 µM) | 1.56 (≈ 4.05 µM) | 100 (≈ 259 µM) | 0.2 (≈ 0.519 µM) | 3.1 (≈ 8.04 µM) | – | Cc1c(N2CC[C@@H]3NCCC[C@@H]32)c(F)cn2c(=O)c(C(=O)O)cc(C3CC3)c12 | 4.4 | > 32 | 7 | 23.9 | – | ED50 (Mus musculus [3]): > 50 mg/kg; ED50 (Mus musculus [10]): > 10 mg/kg |
| 1.56 (≈ 3.87 µM) | 0.39 (≈ 0.967 µM) | 0.39 (≈ 0.967 µM) | 0.78 (≈ 1.93 µM) | 0.39 (≈ 0.967 µM) | 12.5 (≈ 31 µM) | 0.05 (≈ 0.124 µM) | 1.56 (≈ 3.87 µM) | – | COCCN[C@H]1CCN(c2c(F)cn3c(=O)c(C(=O)O)cc(C4CC4)c3c2C)C1 | 2.5 | – | 6.1 | 18.1 | – | ED50 (Mus musculus [12]): > 10 mg/kg |
| 6.2 (≈ 16.7 µM) | – | 0.1 (≈ 0.269 µM) | 3.1 (≈ 8.35 µM) | 0.1 (≈ 0.269 µM) | 6.2 (≈ 16.7 µM) | 0.05 (≈ 0.135 µM) | 0.2 (≈ 0.538 µM) | – | Cc1c(N2C[C@H]3CNC[C@H]3C2)c(F)cn2c(=O)c(C(=O)O)cc(C3CC3)c12 | 0.7 | 6.4 | 1.2 | 12.5 | 25.2 | MIC (Escherichia coli [13]): 0.2 µg/mL (≈ 0.538 µM); ED50 (Mus musculus [15]): 5 mg/kg; ED50 (Streptococcus pneumoniae; [36]): 1.3 mg/kg; ED50 (Pseudomonas aeruginosa [16]; [37]): 58.7 mg/kg |
| 0.78 (≈ 2.01 µM) | 0.78 (≈ 2.01 µM) | 0.2 (≈ 0.516 µM) | 3.1 (≈ 8 µM) | 0.2 (≈ 0.516 µM) | 25 (≈ 64.5 µM) | 0.05 (≈ 0.129 µM) | 1.56 (≈ 4.03 µM) | – | Cc1c(N2C[C@H]3NCCO[C@@H]3C2)c(F)cn2c(=O)c(C(=O)O)cc(C3CC3)c12 | > 5 | > 32 | 6 | 11.5 | – | ED50 (Mus musculus [10]): > 20 mg/kg; ED50 (Mus musculus [17]): > 50 mg/kg |
| – | 0.2 (≈ 0.538 µM) | 0.05 (≈ 0.135 µM) | 1.56 (≈ 4.2 µM) | – | – | 0.02 (≈ 0.0538 µM) | – | 0.39 (≈ 1.05 µM) | Cc1c(N2C[C@@H]3CCN[C@@H]3C2)c(F)cn2c(=O)c(C(=O)O)cc(C3CC3)c12 (stereo in doubt; 3gg) | 0.4 | 6.4 | 5 | – | 7.6 | ED50 (Mus musculus [18]): 2.5 mg/kg; ED50 (Mus musculus [19]): 0.7 mg/kg; ED50 (Pseudomonas aeruginosa [16]): 39.1 mg/kg |
| 1.56 (≈ 4.18 µM) | 0.39 (≈ 1.04 µM) | 0.2 (≈ 0.536 µM) | 1.56 (≈ 4.18 µM) | 0.1 (≈ 0.268 µM) | 12.5 (≈ 33.5 µM) | 0.05 (≈ 0.134 µM) | 0.78 (≈ 2.09 µM) | – | Cc1c(N2CC[C@H](C)[C@H](N)C2)c(F)cn2c(=O)c(C(=O)O)cc(C3CC3)c12 (stereo in doubt; 3ss) | – | – | 3.3 | – | – | ED50 (Streptococcus pneumoniae): 1 mg/kg; ED50 (Escherichia coli [4]): 0.6 mg/kg; ED50 (Mus musculus [20]): 2 mg/kg; ED50 (Escherichia coli [21]): 1.4 mg/kg; ED50 (Staphylococcus aureus [11]): 0.8 mg/kg |
| – | – | – | – | – | – | – | – | 1.56 (≈ 4.18 µM) | CN[C@@H]1CN(c2c(F)cn3c(=O)c(C(=O)O)cc(C4CC4)c3c2C)C[C@H]1C (stereo in doubt; 3v) | 2.8 | 16.1 | 1.6 | 6.3 | – | MIC (Escherichia coli [2]): 0.2 µg/mL (≈ 0.536 µM); MIC (Enterococcus faecium): 0.2 µg/mL (≈ 0.536 µM); MIC (Burkholderia cepacia): 1.56 µg/mL (≈ 4.18 µM); MIC (Streptococcus pyogenes): 0.2 µg/mL (≈ 0.536 µM); ED50 (Mus musculus [3]): > 50 mg/kg; ED50 (Streptococcus pneumoniae; [36]): 5 mg/kg; MIC (Pseudomonas aeruginosa [5]): 12.5 µg/mL (≈ 33.5 µM); MIC (Staphylococcus aureus [6]): 0.02 µg/mL (≈ 0.0536 µM); MIC (Pseudomonas aeruginosa [9]): 0.39 µg/mL (≈ 1.04 µM); ED50 (Escherichia coli [21]; [38]): 9.1 mg/kg; ED50 (Mus musculus [22]): 13 mg/kg |
| – | – | – | – | – | – | – | – | 0.78 (≈ 2.26 µM) | Cc1c(N2CC[C@H](N)C2)c(F)cn2c(=O)c(C(=O)O)cc(C3CC3)c12 (stereo in doubt; -(S)-3i) [ABT-719] | – | – | – | – | – | MIC (Enterococcus faecium): 0.02 µg/mL (≈ 0.0579 µM); MIC (Escherichia coli [13]): 0.02 µg/mL (≈ 0.0579 µM); MIC (Burkholderia cepacia): 0.39 µg/mL (≈ 1.13 µM); MIC (Streptococcus pyogenes): 0.02 µg/mL (≈ 0.0579 µM); MIC (Pseudomonas aeruginosa [5]): 0.39 µg/mL (≈ 1.13 µM); MIC (Staphylococcus aureus [6]): 0.01 µg/mL (≈ 0.029 µM); MIC (Pseudomonas aeruginosa [9]): 0.05 µg/mL (≈ 0.145 µM) |

| SMILES | MIC (Staphylococcus aureus [1]; [26]) [µg/mL] | MIC (Escherichia coli [2]; [27]) [µg/mL] | MIC (Enterococcus faecium; [28]) [µg/mL] | MIC (Burkholderia cepacia; [29]) [µg/mL] | MIC (Streptococcus pyogenes; [30]) [µg/mL] | MIC (Pseudomonas aeruginosa [5]; [32]) [µg/mL] | MIC (Staphylococcus aureus [6]; [33]) [µg/mL] | MIC (Pseudomonas aeruginosa [9]; [34]) [µg/mL] | MIC (Staphylococcus aureus [1]) [µg/mL] | ED50 (Escherichia coli [4]; [31]) [mg/kg] | ED50 (Pseudomonas aeruginosa [7]) [mg/kg] | ED50 (Staphylococcus aureus [8]) [mg/kg] | ED50 (Staphylococcus aureus [11]; [35]) [mg/kg] | ED50 (Mus musculus [14]) [mg/kg] | also measured |
| --- | --- | --- | --- | --- | --- | --- | --- | --- | --- | --- | --- | --- | --- | --- | --- |
| O=C(O)c1cn(C2CC2)c2cc(N3CCNCC3)c(F)cc2c1=O [CIPROFLOXACIN] | > 100 | – | 0.39 (≈ 1.18 µM) | 6.2 (≈ 18.7 µM) | – | – | 0.39 (≈ 1.18 µM) | – | – | 0.2 | 2.4 | 3.6 | – | > 100 | ED50 (Mus musculus [23]): 37.4 mg/kg; ED50 (Mus musculus [24]): 25 mg/kg; MIC (Pseudomonas aeruginosa [25]): 0.1 µg/mL (≈ 0.302 µM); ED50 (Escherichia coli [21]; [38]): 1.3 mg/kg; ED50 (Pseudomonas aeruginosa [16]; [37]): 20 mg/kg |
